Experimental data from PMC3947130 (Molecular cancer therapeutics, 2013).
“Also recorded” adds a separate entry of the source.

Experiments:
[1] = test system: MDA-MB-231 cells; assay: TRAIL-induced killing / TRAIL sensitization, cell viability; format: cell-based, human
Procedure, shortened: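 MDA-MB-231 cells in DMEM/10% FBS seeded at 5000 cells/well and left to attach overnight. Pre-treated 4 h at 37°C with vehicle (0.1% DMSO) or 5 μM test compound, then TRAIL (up to 100 ng/mL) added for 20 h at 37°C. After 30 min at room temperature, CellTiter-Glo luminescence read. At least triplicate, at least three independent times.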

[2] = test system: non-canonical NF-κB pathway; assay: Immunoblot of non-canonical NF-κB pathway; format: cell-based, human; conditions: MDA-MB-231 cells, 5 μM, 24 h, Fig. 4D
Procedure, shortened: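 MDA-MB-231 cells grown in DMEM with 10% FBS, exposed to vehicle or 5 μM test compound for 24 h. Cell protein extracts immunoblotted for NIK, phospho-NF-κB2, NF-κB2 and cIAP-1/-2, with Erk 1/2 as loading control. HRP-conjugated anti-rabbit or anti-mouse secondary applied for 1 h, then enhanced chemiluminescence detection.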

**Q.** Which results are given for `O=Cc1coc2ccccc2c1=O` [3-FC, reference compound]?
**A.** sensitization to TRAIL ([1]; 3-FC alone with TRAIL, Supp. Fig. S1D): results in sensitization to TRAIL; sensitization to TRAIL with IAP inhibition ([1]; 3-FC together with IAP inhibition, Supp. Fig. S1D): induces even greater sensitization

**Q.** `CC(C)[C@H](NC(=O)[C@H](C)N)C(=O)N[C@@H](C)C(=O)NNc1ccccc1` [MLS-0412113] was tested. Which “sensitization to TRAIL-mediated cell killing” value ([1]; 5 μM pre-treatment 4 h, then TRAIL 20 h, Fig. 2B) did it give?
**A.** The value was “no activity; also recorded: lacked TRAIL sensitizing ability altogether”.

**Q.** How did the “effect of IKK inhibition in the model systems” value ([1]; data not shown) turn out when `Cc1ccc(S(=O)(=O)/C=C/C#N)cc1` [BAY 11-7082, reference compound] was run?
**A.** Its value is “failed to have any effect”.

**Q.** `CN[C@@H](C)C(=O)N[C@H]1CCO[C@H]2CC(C)(C)[C@@H](C(=O)N[C@@H]3CCCc4ccccc43)N2C1=O` [SBI-0636457] was tested. Which NIK levels [2] did it give?
**A.** Its NIK levels is “profound induction of NIK levels”.

**Q.** What about the “phosphorylation and processing of NF-κB2” value [2] of the same molecule?
**A.** The value was “enhanced phosphorylation and processing of NF-κB2”.

B1: Tumor Necrosis Factor Related Apoptosis Inducing Ligand (protein, UniProt P50591 1-281, looked up)
Tumor necrosis factor ligand …: MAMMEVQGGPSLGQTCVLIVIFTVLLQSLCVAVTYVYFTNELKQMQDKYSKSGIACFLKEDDSYWDPNDEESMNSPCWQVKWQLRQLVRKMILRTSEETISTVQEKQQNISPLVRERGPQRVAAHITGTRGRSNTLSSPNSKNEKALGRKINSWESSRSGHSFLSNLHLRNGELVIHEKGFYYIYSQTYFRFQEEIKENTKNDKQMVQYIYKYTSYPDPILLMKSARNSCWSKDAEYGLYSIYQGGIFELKENDRIFVSVTNEHLIDMDHEASFFGAFLVG
**Q.** B1 was tested. Which “cell death by TRAIL alone” value ([1]; TRAIL alone, up to 100 ng/mL, 20 h, Fig. 2B) did it give?
**A.** The value was “fails to induce appreciable cell death”.
